Tests used:
[1] = Drug level in human HCT116 cells at 10 umol/L measured per 5 x 10^5 cells after 3 hrs by UPLC-MS/MS analysis; assay type: ADME, cell-based; settings: hct-116, 3 h, 10 µM
[2] = Drug level in human BJ cells at 10 umol/L measured per 5 x 10^5 cells after 3 hrs by UPLC-MS/MS analysis; assay type: ADME, cell-based; settings: 10 µM
CCRF-CEM [3] = experiment: Inhibition of mitosis in human CCRF-CEM cells assessed as pH3Ser10 positive cells at 5 times IC50 after 24 hrs by flow cytometric analysis (reference value: 1.74%); assay type: functional
CCRF-CEM [4] = experiment: Inhibition of mitosis in human CCRF-CEM cells assessed as pH3Ser10 positive cells at IC50 after 24 hrs by flow cytometric analysis (reference value: 1.74%); assay type: functional
Hepatitis C virus [5] = experiment: Anti-HCV activity against Hepatitis C virus genotype 1b infected in human Huh7 replicon cells after 96 hrs by luciferase reporter gene assay; assay type: functional, cell-based, Hepacivirus hominis; settings: Huh-7, 96 h
CCRF-CEM [6] = experiment: Cell cycle arrest in human CCRF-CEM cells assessed as accumulation at G0/G1 phase at IC50 after 24 hrs by propidium iodide staining-based flow cytometric analysis (reference value: 41.11%); assay type: functional
CCRF-CEM [7] = experiment: Cytotoxicity against human CCRF-CEM cells assessed as cell growth inhibition after 72 hrs by MTS assay
[8] = Drug level in human BJ cells at 1 umol/L measured per 5 x 10^5 cells after 3 hrs by UPLC-MS/MS analysis; assay type: ADME, cell-based; settings: 1 µM
[9] = Cytotoxicity against human K562-TAX cells assessed as cell growth inhibition after 72 hrs by MTS assay; assay type: functional, cell-based
Procedure, shortened: (§1)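 Cells were exposed to compound for 3 days, then stained with MTS as a quantitative metabolic read-out. IC50 is the concentration that inhibits cell growth by 50%.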

CCRF-CEM [10] = experiment: Inhibition of DNA synthesis in human CCRF-CEM cells assessed as decrease in BrdU incorporation by measuring synthesized DNA levels at IC50 after 24 hrs by propidium iodide staining-based flow cytometric analysis (reference value: 52.66%); assay type: functional
CCRF-CEM [11] = experiment: Induction of apoptosis in human CCRF-CEM cells assessed as accumulation at subG1 phase at 5 times IC50 after 24 hrs by propidium iodide staining-based flow cytometric analysis (reference value: 2.32%); assay type: functional
[12] = Drug level in human HCT116 cells at 10 umol/L measured per 5 x 10^5 cells after 1 hr by UPLC-MS/MS analysis; assay type: ADME, cell-based; settings: hct-116, 1 h, 10 µM
[13] = Drug level in human HCT116 cells at 1 umol/L measured per 5 x 10^5 cells after 1 hr by UPLC-MS/MS analysis; assay type: ADME, cell-based; settings: hct-116, 1 h, 1 µM
MRC5 = experiment: Cytotoxicity against human MRC5 cells assessed as cell growth inhibition after 72 hrs by MTS assay; assay type: cell-based; settings: MRC5, 72 h; procedure, shortened: as §1
CCRF-CEM [14] = experiment: Cell cycle arrest in human CCRF-CEM cells assessed as accumulation at G0/G1 phase at 5 times IC50 after 24 hrs by propidium iodide staining-based flow cytometric analysis (reference value: 41.11%); assay type: functional
HL-60 = experiment: Cytotoxicity against human HL60 cells assessed as reduction in cell viability after 72 hrs by XTT assay; assay type: functional, cell-based; settings: HL-60, 72 h
Procedure, shortened: (§2)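 Cells were incubated with compound for 3 days. Viability was then measured with the XTT tetrazolium assay.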

CCRF-CEM [15] = experiment: Cell cycle arrest in human CCRF-CEM cells assessed as accumulation at S phase at 5 times IC50 after 24 hrs by propidium iodide staining-based flow cytometric analysis (reference value: 44.20%); assay type: functional
HCT-116 [16] = experiment: Cytotoxicity against p53 deficient human HCT116 cells assessed as cell growth inhibition after 72 hrs by MTS assay; assay type: functional, cell-based; settings: HCT-116, 72 h; procedure, shortened: as §1
Hepatitis C virus [17] = experiment: Anti-HCV activity against Hepatitis C virus genotype 2a infected in human Huh7 replicon cells after 96 hrs by luciferase reporter gene assay; assay type: functional, cell-based, Hepacivirus hominis; settings: Huh-7, 96 h
U2OS = experiment: Cytotoxicity against human U2OS cells assessed as cell growth inhibition after 72 hrs by MTS assay; assay type: functional, cell-based
[18] = Drug level in human HCT116 cells at 1 umol/L measured per 5 x 10^5 cells after 3 hrs by UPLC-MS/MS analysis; assay type: ADME, cell-based; settings: hct-116, 3 h, 1 µM
A549 = experiment: Cytotoxicity against human A549 cells assessed as cell growth inhibition after 72 hrs by MTS assay; assay type: functional, cell-based; settings: A549, 72 h; procedure, shortened: as §1
CCRF-CEM [19] = experiment: Cell cycle arrest in human CCRF-CEM cells assessed as accumulation at G2/M phase at IC50 after 24 hrs by propidium iodide staining-based flow cytometric analysis (reference value: 14.70%); assay type: functional
[20] = Drug level in human BJ cells at 1 umol/L measured per 5 x 10^5 cells after 1 hr by UPLC-MS/MS analysis; assay type: ADME, cell-based; settings: 1 µM
HepG2 = experiment: Cytotoxicity against human HepG2 cells assessed as reduction in cell viability after 72 hrs by XTT assay; assay type: functional, cell-based; settings: HepG2, 72 h; procedure, shortened: as §2
HCT-116 [21] = experiment: Cytotoxicity against human HCT116 cells assessed as cell growth inhibition after 72 hrs by MTS assay; assay type: functional, cell-based; settings: HCT-116, 72 h; procedure, shortened: as §1
[22] = Cytotoxicity against mrp-1/mdr-1 overexpressing human CEM-DNR-bulk cells assessed as cell growth inhibition after 72 hrs by MTS assay; assay type: functional, cell-based
Procedure, shortened: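 Cells were exposed to compound for 3 days, then stained with MTS as a quantitative metabolic read-out.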

CCRF-CEM [23] = experiment: Cell cycle arrest in human CCRF-CEM cells assessed as accumulation at S phase at IC50 after 24 hrs by propidium iodide staining-based flow cytometric analysis (reference value: 44.20%); assay type: functional
CCRF-CEM [24] = experiment: Inhibition of RNA synthesis in human CCRF-CEM cells assessed as decrease in BrU incorporation by measuring synthesized RNA levels at 5 times IC50 after 24 hrs by propidium iodide staining-based flow cytometric method (reference value: 53.09%); assay type: functional
CCRF-CEM [25] = experiment: Induction of apoptosis in human CCRF-CEM cells assessed as accumulation at subG1 phase at IC50 after 24 hrs by propidium iodide staining-based flow cytometric analysis (reference value: 2.32%); assay type: functional
CCRF-CEM [26] = experiment: Inhibition of RNA synthesis in human CCRF-CEM cells assessed as decrease in BrU incorporation by measuring synthesized RNA levels at IC50 after 24 hrs by propidium iodide staining-based flow cytometric method (reference value: 53.09%); assay type: functional
CCRF-CEM [27] = experiment: Inhibition of DNA synthesis in human CCRF-CEM cells assessed as decrease in BrdU incorporation by measuring synthesized DNA levels at 5 times IC50 after 24 hrs by propidium iodide staining-based flow cytometric analysis (reference value: 52.66%); assay type: functional
CCRF-CEM [28] = experiment: Inhibition of mitosis in human CCRF-CEM cells assessed as pH3Ser10 positive cells after 24 hrs by flow cytometric analysis; assay type: functional, cell-based
[29] = Cytotoxicity against human HuH7 cells; assay type: cell-based, Huh-7
[30] = Drug level in human BJ cells at 10 umol/L measured per 5 x 10^5 cells after 1 hr by UPLC-MS/MS analysis; assay type: ADME, cell-based; settings: 10 µM
CCRF-CEM [31] = experiment: Cell cycle arrest in human CCRF-CEM cells assessed as accumulation at G2/M phase at 5 times IC50 after 24 hrs by propidium iodide staining-based flow cytometric analysis (reference value: 14.70%); assay type: functional
BJ = experiment: Cytotoxicity against human BJ cells assessed as cell growth inhibition after 72 hrs by MTS assay; assay type: cell-based; procedure, shortened: as §1
K562 = experiment: Cytotoxicity against human K562 cells assessed as cell growth inhibition after 72 hrs by MTS assay; assay type: functional, cell-based; settings: K562, 72 h; procedure, shortened: as §1
HeLa S3 = experiment: Cytotoxicity against human HeLaS3 cells assessed as reduction in cell viability after 72 hrs by XTT assay; assay type: functional, cell-based; settings: HeLa S3, 72 h; procedure, shortened: as §2

CSc1ncnc2c1c1sccc1n2[C@@H]1O[C@H](CO)[C@@H](O)[C@H]1O
Drug uptake [1]: 1299 pmol | Drug uptake [2]: 3161.5 pmol | pH3Ser10+ cells (%) (CCRF-CEM [3]): 1.03% | pH3Ser10+ cells (%) (CCRF-CEM [4]): 1.92% | EC50 (Hepatitis C virus [5]): 0.47 µM | Activity (CCRF-CEM [6]): 44.14% | IC50 (CCRF-CEM [7]): 0.027 µM | Drug uptake [8]: 1750.5 pmol | IC50 [9]: 2.2 µM | BrdU+ cells (%) (CCRF-CEM [10]): 51.67% | Activity (CCRF-CEM [11]): 18.15% | Drug uptake [12]: 525.5 pmol | Drug uptake [13]: 105.4 pmol | IC50 (MRC5): 9.01 µM | Activity (CCRF-CEM [14]): 41.28% | IC50 (HL-60): 0.51 µM | Activity (CCRF-CEM [15]): 38.11% | IC50 (HCT-116 [16]): 0.09 µM | EC50 (Hepatitis C virus [17]): 0.34 µM | IC50 (U2OS): 0.46 µM | Drug uptake [18]: 602.8 pmol | IC50 (A549): 0.66 µM | Activity (CCRF-CEM [19]): 21.65% | Drug uptake [20]: 711.7 pmol | IC50 (HepG2): 0.36 µM | IC50 (HCT-116 [21]): 0.05 µM | IC50 [22]: 1.46 µM | Activity (CCRF-CEM [23]): 34.12% | BrU+ cells (%) (CCRF-CEM [24]): 0.16% | Activity (CCRF-CEM [25]): 10.83% | BrU+ cells (%) (CCRF-CEM [26]): 1.46% | BrdU+ cells (%) (CCRF-CEM [27]): 51.49% | Activity (CCRF-CEM [28]): Dose-dependent effect | CC50 [29]: > 44.4 µM | Drug uptake [30]: 2298.3 pmol | Activity (CCRF-CEM [31]): 20.61% | IC50 (BJ): 1.25 µM | IC50 (K562): 0.35 µM | IC50 (HeLa S3): 0.72 µM
